Measured values reported in ChEMBL document CHEMBL2390837, “Synthesis, cytotoxic activity and DNA-interaction studies of novel anthraquinone-thiosemicarbazones with tautomerizable methylene group” (Eur J Med Chem, 2013).
Calls of active or inactive are those of the source. No cut-off for these calls is given here.

Key:
HeLa [1] = experiment: Cell cycle arrest in human HeLa cells assessed as accumulation at G2/M phase at IC50 after 24 hrs by propidium iodide staining-based FACS flow cytometric analysis (reference value: 21.66%); type: functional
HeLa [2] = experiment: Cytotoxicity against human HeLa cells after 72 hrs by MTT assay; type: functional, cell-based
Procedure, shortened: (§1)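 Cells seeded in 96-well plates: HeLa 2000, MDA-MB-361 7000, MDA-MB-453 3000, K562, A549 and MRC-5 5000 per well. Compounds added at 5–100 μM (final), DMSO ≤0.5%, in RPMI-1640 with 10% FBS. Added after 24 h, except K562 at 2 h after seeding. Exposure 72 h, then MTT 4 h at 37 °C, SDS solubilization, A570 read. IC50 is the mean ± SD of three independent experiments.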

HeLa [3] = experiment: Induction of apoptosis in human HeLa cells at IC90 after 24 hrs by propidium iodide staining-based FACS flow cytometric analysis in presence of caspase-9 inhibitor Z-LEHD-FMK; type: functional, cell-based
MRC5 = experiment: Cytotoxicity against human MRC5 cells after 72 hrs by MTT assay; type: cell-based; details: MRC5, 72 h; procedure, shortened: as §1
HeLa [4] = experiment: Cell cycle arrest in human HeLa cells assessed as accumulation at G1 phase at IC50 after 24 hrs by propidium iodide staining-based FACS flow cytometric analysis (reference value: 51.97%); type: functional
HeLa [5] = experiment: Cell cycle arrest in human HeLa cells assessed as accumulation at G1 phase at 2 times IC50 after 24 hrs by propidium iodide staining-based FACS flow cytometric analysis (reference value: 51.97%); type: functional
Escherichia coli = experiment: Induction of Escherichia coli XL1 blue pUC18 DNA cleavage assessed as conversion of supercoiled DNA to relaxed circular DNA at 2 mM after 90 mins by agarose gel electrophoresis
Procedure, shortened: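 Supercoiled pUC18 (262 ng, from E. coli XL1 blue) incubated with 2 mM compound in 20 μL of 40 mM bicarbonate buffer pH 8.4 at 37 °C for 90 min. Reaction stopped with loading buffer. Analyzed on 1% agarose in TAE pH 8.24 at 80 V and stained with ethidium bromide (0.5 µg/mL).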

HeLa [6] = experiment: Induction of apoptosis in human HeLa cells at IC90 after 24 hrs by propidium iodide staining-based FACS flow cytometric analysis in presence of caspase-8 inhibitor Z-IETD-FMK; type: functional, cell-based
DNA = experiment: Binding affinity to calf thymus DNA at 20 to 80 uM after 1.5 hrs by UV-vis spectrophotometric analysis; type: nucleic-acid assay; details: Bos taurus
Procedure, shortened: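 UV–Vis spectra (200–800 nm, 1 cm cells) of compound at 20, 40, 60 or 80 μM, with or without 0.12 mM CT-DNA. CT-DNA was dissolved in 10 mM Tris-HCl pH 7.9. Mixtures were in 40 mM bicarbonate buffer pH 8.4, incubated 1.5 h at 37 °C with occasional vortexing.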

HeLa [7] = experiment: Cell cycle arrest in human HeLa cells assessed as accumulation at subG1 phase at 2 times IC50 after 24 hrs by propidium iodide staining-based FACS flow cytometric analysis (reference value: 9.10%); type: functional
A549 = experiment: Cytotoxicity against human A549 cells after 72 hrs by MTT assay; type: functional, cell-based; details: A549, 72 h; procedure, shortened: as §1
HeLa [8] = experiment: Cell cycle arrest in human HeLa cells assessed as accumulation at S phase at 2 times IC50 after 24 hrs by propidium iodide staining-based FACS flow cytometric analysis (reference value: 16.22%); type: functional
HeLa [9] = experiment: Cell cycle arrest in human HeLa cells assessed as accumulation at S phase at IC50 after 24 hrs by propidium iodide staining-based FACS flow cytometric analysis (reference value: 16.22%); type: functional
MDA-MB-361 = experiment: Cytotoxicity against human MDA-MB-361 cells after 72 hrs by MTT assay; type: functional, cell-based; details: MDA-MB-361, 72 h; procedure, shortened: as §1
K562 = experiment: Cytotoxicity against human K562 cells after 72 hrs by MTT assay; type: functional, cell-based; details: K562, 72 h; procedure, shortened: as §1
HeLa [10] = experiment: Cell cycle arrest in human HeLa cells assessed as accumulation at subG1 phase at IC50 after 24 hrs by propidium iodide staining-based FACS flow cytometric analysis (reference value: 9.10%); type: functional
HeLa [11] = experiment: Induction of apoptosis in human HeLa cells at IC90 after 24 hrs by propidium iodide staining-based FACS flow cytometric analysis in presence of caspase-3 inhibitor Z-DEVD-FMK; type: functional, cell-based
MDA-MB-453 = experiment: Cytotoxicity against human MDA-MB-453 cells after 72 hrs by MTT assay; type: functional, cell-based; details: MDA-MB-453, 72 h; procedure, shortened: as §1
[12] = system: Radical scavenging activity; experiment: Antioxidant activity assessed as DPPH radical scavenging activity after 30 mins by spectrophotometric analysis; type: functional
Procedure, shortened: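 Test solutions at 8–1000 μM in methanol mixed 1:1 by volume with 200 μM DPPH in methanol, kept 30 min in the dark at room temperature. Absorbance read at 517 nm against blanks without DPPH. Percent scavenging = (A_DPPH − A_sample)/A_DPPH × 100. IC50 (concentration halving DPPH absorbance) read from a plot of % versus concentration. Ascorbic acid and BHT used as standards.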

HeLa [13] = experiment: Cell cycle arrest in human HeLa cells assessed as accumulation at G2/M phase at 2 times IC50 after 24 hrs by propidium iodide staining-based FACS flow cytometric analysis (reference value: 21.66%); type: functional

With CCOC(=O)/C(CC(=O)c1cccc2c1C(=O)c1ccccc1C2=O)=N\NC(=S)NCc1cccnc1 the Activity (HeLa [1]) was “Active”, the IC50 (HeLa [2]) was 18.1 µM and the Activity (HeLa [3]) was “Active”. The IC50 (MRC5) was 13.6 µM, the Activity (HeLa [4]) was “Active” and the Activity (HeLa [5]) was “Active”. For the same compound, the Activity (Escherichia coli) was “inactive”, the Activity (HeLa [6]) was “Active” and the Activity (DNA) was “Active”. For the same compound, the Activity (HeLa [7]) was “Active”, the IC50 (A549) was 23.4 µM and the Activity (HeLa [8]) was “Active”. The Activity (HeLa [9]) was “Active”, the IC50 (MDA-MB-361) was 50.5 µM and the IC50 (K562) was 2.17 µM. For the same compound, the Activity (HeLa [10]) was “Active”, the Activity (HeLa [11]) was “Active” and the IC50 (MDA-MB-453) was 17.7 µM. The IC50 [12] was 46.9 µM and the Activity (HeLa [13]) was “Active”.

With Cc1cc(C(C)(C)C)c(O)c(C(C)(C)C)c1 [BUTYLATED HYDROXYTOLUENE] the IC50 [12] was 33.9 µM.

Work on CCOC(=O)/C(CC(=O)c1cccc2c1C(=O)c1ccccc1C2=O)=N\Nc1ccccc1 yielded an IC50 (HeLa [2]) of 40 µM, an IC50 (MRC5) of 40 µM and an IC50 (A549) of 40 µM. For the same compound, the IC50 (MDA-MB-361) was 40 µM, the IC50 (K562) was 40 µM and the IC50 (MDA-MB-453) was 40 µM.

For CCCCNC(=S)N/N=C(/CC(=O)c1cccc2c1C(=O)c1ccccc1C2=O)C(=O)OCC, the Activity (HeLa [1]) was “Active”, the IC50 (HeLa [2]) was 10.9 µM and the Activity (HeLa [3]) was “Active”. For the same compound, the IC50 (MRC5) was 21.1 µM, the Activity (HeLa [4]) was “Active” and the Activity (HeLa [5]) was “Active”. For the same compound, the Activity (Escherichia coli) was “inactive”, the Activity (HeLa [6]) was “Active” and the Activity (DNA) was “Active”. For the same compound, the Activity (HeLa [7]) was “Active”, the IC50 (A549) was 19.6 µM and the Activity (HeLa [8]) was “Active”. For the same compound, the Activity (HeLa [9]) was “Active”, the IC50 (MDA-MB-361) was 30.8 µM and the IC50 (K562) was 3.8 µM. For the same compound, the Activity (HeLa [10]) was “Active”, the Activity (HeLa [11]) was “Active” and the IC50 (MDA-MB-453) was 11.5 µM. For the same compound, the IC50 [12] was 25.8 µM and the Activity (HeLa [13]) was “Active”.

In the case of O=C1O[C@H]([C@@H](O)CO)C(O)=C1O [ASCORBIC ACID], the IC50 [12] is reported as 15.9 µM.

CCOC(=O)/C(CC(=O)c1cccc2c1C(=O)c1ccccc1C2=O)=N\NC(=S)NC1CCCCC1 was tested, and the Activity (HeLa [1]) was “Active”, the IC50 (HeLa [2]) was 9.15 µM and the Activity (HeLa [3]) was “Active”. The IC50 (MRC5) was 13.6 µM, the Activity (HeLa [4]) was “Active” and the Activity (HeLa [5]) was “Active”. The Activity (Escherichia coli) was “inactive”, the Activity (HeLa [6]) was “Active” and the Activity (DNA) was “Active”. The Activity (HeLa [7]) was “Active”, the IC50 (A549) was 13.9 µM and the Activity (HeLa [8]) was “Active”. For the same compound, the Activity (HeLa [9]) was “Active”, the IC50 (MDA-MB-361) was 32.6 µM and the IC50 (K562) was 2.35 µM. For the same compound, the Activity (HeLa [10]) was “Active”, the Activity (HeLa [11]) was “Active” and the IC50 (MDA-MB-453) was 4.64 µM. For the same compound, the IC50 [12] was 16.4 µM and the Activity (HeLa [13]) was “Active”.

With CCOC(=O)/C(=C/C(=O)c1cccc2c1C(=O)c1ccccc1C2=O)Nc1ccccc1 the IC50 (HeLa [2]) was 100 µM, the IC50 (MRC5) was 100 µM and the IC50 (A549) was 100 µM. The IC50 (MDA-MB-361) was 100 µM, the IC50 (K562) was 100 µM and the IC50 (MDA-MB-453) was 100 µM.
